HNF4A DNA FP: change in binding of human HNF4 alpha to DNA; activity change, % at 10 µM; P41235; HNF4a-FITC DNA binding, fluorescence polarization, 1 h; 0.3% of 360,000 active; AID 1224865; in the data active means activity change above about 30%, passing the limit was not always enough
Target sequence (P41235 whole entry, looked up): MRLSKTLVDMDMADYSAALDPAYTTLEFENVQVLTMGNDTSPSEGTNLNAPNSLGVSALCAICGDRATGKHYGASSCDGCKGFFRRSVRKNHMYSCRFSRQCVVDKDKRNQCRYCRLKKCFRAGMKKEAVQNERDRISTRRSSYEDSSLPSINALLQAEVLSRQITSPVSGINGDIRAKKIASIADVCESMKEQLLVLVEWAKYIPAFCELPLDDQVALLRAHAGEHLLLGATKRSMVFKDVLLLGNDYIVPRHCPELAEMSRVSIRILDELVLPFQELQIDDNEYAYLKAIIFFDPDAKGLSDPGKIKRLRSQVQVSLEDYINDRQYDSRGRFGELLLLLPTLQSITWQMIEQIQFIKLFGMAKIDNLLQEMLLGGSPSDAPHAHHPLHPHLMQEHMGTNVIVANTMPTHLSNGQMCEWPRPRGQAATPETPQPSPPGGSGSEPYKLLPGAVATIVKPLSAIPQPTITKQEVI
H9c2 protect: myocardial damage modulation in H9c2 cells; H9c2 cardiomyocytes, H2O2 injury protection, ATPLite, 2 h; protection from H2O2 cell death, % at 20 µM; 0.63% of 360,000 active; AID 588492;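 active means compounds giving at least 50% protection of heart cells from peroxide-induced death in the single-dose screen, raw or plate-pattern-corrected value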;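 further: 0% = DMSO wells with peroxide and 100% = DMSO wells without peroxide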
Myeloid diff 2: myeloid differentiation induction. 1% of 360,000 active. ER-HoxA9 myeloid progenitors, lysozyme-GFP differentiation, flow cytometry. calls only at 10 µM;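 active means normalized GFP-positive differentiation at or above the plate's own cutoff, the solvent-only control mean plus 3 SD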;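 further: cells exposed to compound for four days before flow analysis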
Pemphigus Ab inh: inhibitors of pemphigus antibody binding to human desmoglein-3; P32926; DSG3-coupled beads, scFv-anti-DSG3-GFP binding, flow cytometry; active compounds read low; binding (percent of control), % at 10 µM; 0.48% of 310,000 active; AID 588358;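 active means binding more than 3 SD below its plate's average and above zero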;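 further: hits lower antibody fragment binding to DSG3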
Granule exo inh: blocks lytic granule exocytosis. AID 651702. 0.66% of 360,000 active. TALL-104 LAMP-1 surface exposure, flow cytometry; cells stimulated with thapsigargin and PMA. inhibition, % at 10 µM;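 active means inhibition above about 55%, limit read from the data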
SENP1 FRET inh: SENP1 (human) catalytic domain inhibition | AID 624204 | 0.21% of 360,000 active | inhibition, % at 10 µM | recombinant SENP1 catalytic domain, CyPet-SUMO1-YPet FRET cleavage;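 active means inhibition at least 30% at 10 µM, raw YFP signal under a set limit, fluorescence ratio 0.5 to 1.5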;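 further: 0% = enzyme with DMSO and 100% = no enzyme wells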
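Test system: hSENP1 catalytic domain, recombinant; Amount: 20 pM final SENP1 enzyme; Medium: Tris pH 8 buffer plus EDTA, NaCl, BME, BSA, NP40, catalase; Schedule: 50 min enzyme reaction, room temperature, light-protected; Technique: FRET fluorescence in CFP and YFP emission channels; Controls: no-enzyme wells low, DMSO-plus-enzyme wells high control.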
Exocytosis CP01: lytic granule exocytosis inhibition. 11% of 1,500 active. inhibition, % at 10 µM. shares compounds with Granule exo inh. TALL-104 cells, LAMP-1 externalization, flow cytometry; stimulated with PMA plus thapsigargin; in the data active means inhibition above about 60%;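 further: 0% = stimulated vehicle wells and 100% = unstimulated wells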
* hit, by the source's call. Sampled rows, rich in hits. Any-hit rate of the full collection: about 3%.

`CCc1nnc(NC(=O)[C@@H](NS(=O)(=O)c2ccc3c(c2)OCCO3)C(C)C)s1` gave HNF4A DNA FP 7, H9c2 protect 10, Myeloid diff 2 inactive, Granule exo inh 58*, SENP1 FRET inh 1 and Exocytosis CP01 -4.
For O=C(Nc1ccc(N2CCN(c3ccc(C(F)(F)F)cn3)CC2)nc1)c1cccs1 the results were HNF4A DNA FP -1, H9c2 protect 2, Myeloid diff 2 inactive, Pemphigus Ab inh 108, Granule exo inh -3 and SENP1 FRET inh -4.
CCOc1ccc(-c2cc(C(=O)NCCCn3ccnc3)c3cc(Br)ccc3n2)cc1 was read as HNF4A DNA FP 1, H9c2 protect -22, Myeloid diff 2 inactive, Granule exo inh 79*, SENP1 FRET inh -1 and Exocytosis CP01 80*.
Screening O=C(NN=Cc1ccc(O)c(O)c1)c1ccccc1 returned HNF4A DNA FP 2, H9c2 protect 28, Myeloid diff 2 inactive, Granule exo inh 2 and SENP1 FRET inh 0.
Cc1ccc(NC(=O)C2CCN(S(=O)(=O)c3ccc4c(c3)NC(=O)CO4)CC2)cc1 was read as HNF4A DNA FP 3, H9c2 protect 1, Myeloid diff 2 inactive, Pemphigus Ab inh 100, Granule exo inh -3 and SENP1 FRET inh -1.
Screening Cc1ccc(C(=O)NCCc2ccc(S(=O)(=O)N3CCCC3)cc2)cc1 returned HNF4A DNA FP 0, H9c2 protect -5, Myeloid diff 2 inactive, Pemphigus Ab inh 103, Granule exo inh 64*, SENP1 FRET inh 2 and Exocytosis CP01 -4.
For Cc1oc(-c2ccc(Cl)cc2)nc1CS(=O)CC(=O)NCCCN1CCN(Cc2ccccc2)CC1 (centres undefined) the results were HNF4A DNA FP 7, H9c2 protect -9, Myeloid diff 2 inactive, Pemphigus Ab inh 102, Granule exo inh 75*, SENP1 FRET inh -2 and Exocytosis CP01 -8.
`COc1ccc(OC)c(NC(=O)c2cc(-c3cc(Cl)ccc3O)n[nH]2)c1` gave HNF4A DNA FP -1, H9c2 protect -11, Myeloid diff 2 inactive, Pemphigus Ab inh 105, Granule exo inh 90*, SENP1 FRET inh -2 and Exocytosis CP01 58.
Screening NNC(=O)c1nc[nH]c1C(=O)Nc1ccccc1[N+](=O)[O-] returned HNF4A DNA FP -1, H9c2 protect 18, Myeloid diff 2 inactive, Pemphigus Ab inh 110, Granule exo inh 1 and SENP1 FRET inh 1.
Screening O=c1c2ccccc2sn1-c1ccccc1 returned HNF4A DNA FP 4, H9c2 protect -44, Myeloid diff 2 inactive, Pemphigus Ab inh inconclusive, Granule exo inh 99*, SENP1 FRET inh 3 and Exocytosis CP01 105*.
CC(=O)Nc1ccc(CN2C(=O)C(C)(C)ON=C2c2ccc(NC(C)=O)cc2)cc1 was read as HNF4A DNA FP 1, H9c2 protect 4, Myeloid diff 2 inactive, Granule exo inh -6 and SENP1 FRET inh -2.
O=C(CN1C(=O)C(=O)c2ccccc21)c1ccc(Cl)cc1 was read as HNF4A DNA FP -2, H9c2 protect -9, Myeloid diff 2 inactive, Pemphigus Ab inh 109, Granule exo inh 63*, SENP1 FRET inh 0 and Exocytosis CP01 -12.
Screening CCCCn1c(NCc2ccc3c(c2)OCO3)nc2ccccc21 returned HNF4A DNA FP -3, H9c2 protect -15, Myeloid diff 2 inactive, Pemphigus Ab inh 106, Granule exo inh 67*, SENP1 FRET inh -1 and Exocytosis CP01 -3.
CCN(c1ccccc1)S(=O)(=O)c1ccc(OC)c(NC(=O)CNCCc2ccccc2)c1 was read as HNF4A DNA FP -6, H9c2 protect -14, Myeloid diff 2 inactive, Pemphigus Ab inh 103, Granule exo inh 85*, SENP1 FRET inh 3 and Exocytosis CP01 11.
CCOC(=O)c1c(NC(=O)C(NCCN(C)C)c2ccccc2)sc2c1CCCC2 (centres undefined) was read as HNF4A DNA FP 1, H9c2 protect -20, Myeloid diff 2 inactive, Pemphigus Ab inh inconclusive, Granule exo inh 70*, SENP1 FRET inh 1 and Exocytosis CP01 46.
`CC1Cc2ccccc2N1C(=O)CN1C(=O)NC(C)(CCc2ccccc2)C1=O` (centres undefined) gave HNF4A DNA FP 6, H9c2 protect 5, Myeloid diff 2 inactive, Pemphigus Ab inh 109, Granule exo inh -2 and SENP1 FRET inh -5.
O=C(O)COc1ccc(/C=N/n2c(COc3ccccc3)nc3ccccc3c2=O)cc1 was read as HNF4A DNA FP -3, H9c2 protect -2, Myeloid diff 2 inactive, Pemphigus Ab inh 101, Granule exo inh 4 and SENP1 FRET inh 1.
For COc1ccc(OCC(=O)Nc2nnc(S(=O)(=O)N3CCCCCC3)s2)cc1 the results were HNF4A DNA FP 1, H9c2 protect -15, Myeloid diff 2 inactive, Pemphigus Ab inh 105, Granule exo inh 2 and SENP1 FRET inh -8.
Screening CCCCN(C1CCS(=O)(=O)C1)S(=O)(=O)c1ccc(OC)cc1 (centres undefined) returned HNF4A DNA FP 1, H9c2 protect 0, Myeloid diff 2 inactive, Pemphigus Ab inh 110, Granule exo inh 8 and SENP1 FRET inh 0.
`CCS(=O)(=O)N1CCC(c2nc3ccccc3[nH]2)CC1` gave HNF4A DNA FP 3, H9c2 protect 6, Myeloid diff 2 inactive, Pemphigus Ab inh 101, Granule exo inh -1 and SENP1 FRET inh 0.
Screening CCc1noc(C)c1C(=O)N(CC)CC(=O)NCc1ccc(Cl)cc1 returned HNF4A DNA FP -1, H9c2 protect 0, Myeloid diff 2 inactive, Pemphigus Ab inh inconclusive, Granule exo inh -4 and SENP1 FRET inh -2.
Screening O=C1CC(Sc2nnnn2-c2ccccc2)C(=O)N1c1cccc(Cl)c1 (centres undefined) returned HNF4A DNA FP 3, H9c2 protect -38, Pemphigus Ab inh 92, Granule exo inh 99*, SENP1 FRET inh 1 and Exocytosis CP01 101*.
COc1ccccc1Nc1nc(-c2sc(N)nc2C)cs1 was read as HNF4A DNA FP 15, H9c2 protect 8, Myeloid diff 2 inactive, Pemphigus Ab inh 101, Granule exo inh -9 and SENP1 FRET inh -10.
Cc1ccc(C(=O)C(C)OC(=O)c2nc(Cl)ccc2Cl)cc1 (centres undefined) was read as HNF4A DNA FP 2, H9c2 protect 2, Myeloid diff 2 inactive, Pemphigus Ab inh 98, Granule exo inh -7 and SENP1 FRET inh 0.
For COc1ccc(-c2csc3nc(C(C)(C)C)oc(=O)c23)cc1OC the results were HNF4A DNA FP 0, H9c2 protect 20, Myeloid diff 2 inactive, Pemphigus Ab inh 104, Granule exo inh 0 and SENP1 FRET inh 0.
